According to paper PMC2880618 (Bioconjugate chemistry, 2009):
Where “and” joins values, the source holds several entries; their conditions need not be identical. Identical values can stand only once. Values belong to the compound of their own block, whether it stands above or below them.

Key:
sigma-1 receptor = sigma-1 receptor (Cavia porcellus, UniProt Q60492); test: Sigma-1 receptor competitive binding assay; design: species or system guinea pig
How it was run: (§1)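 Sigma-1: guinea pig brain membranes with 3H-PENT. Sigma-2: rat liver membranes from Sprague-Dawley rats with 3H-DTG, plus 1 μM dextrallorphane to mask sigma-1 sites.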

sigma-2 receptor = target: T1, sigma-2 receptor (Rattus norvegicus, UniProt Q5U3Y7); test: Sigma-2 receptor competitive binding assay
T1 sequence (Q5U3Y7 1-176): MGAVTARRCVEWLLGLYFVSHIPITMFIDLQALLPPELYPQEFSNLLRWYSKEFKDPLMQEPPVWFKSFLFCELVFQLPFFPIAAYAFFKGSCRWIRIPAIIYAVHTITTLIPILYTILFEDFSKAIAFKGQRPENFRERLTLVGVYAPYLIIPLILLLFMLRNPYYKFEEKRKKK
How it was run: as §1

[1] = Lipophilicity, shake flask 1-octanol/PBS pH 7.4; assay type: physicochemical; conditions: 1-octanol/phosphate-buffered saline
How it was run: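 Shake-flask partition: ~500 Kcpm radiotracer added to 1 mL 1-octanol plus 1 mL PBS pH 7.4, in triplicate. Tubes vortexed 3 min and layers allowed to separate. 100 μL aliquots of each phase counted for radioactivity; log P calculated from the counts.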

B16F1 melanoma cells = test: In vitro uptake assay in melanoma cells; assay type: cell-based, mouse; conditions: 1×10^6 cells/tube, 60 min, room temperature, n=3 tubes
How it was run: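 B16F1 mouse melanoma cells grown in DMEM with 10% FBS at 37°C, 5% CO2. At 80–90% confluence they were trypsinized and resuspended in PBS pH 7.4. Aliquots of 1×10^5, 5×10^5, 8×10^5 and 1×10^6 cells in triplicate tubes got ~200 Kcpm radiotracer for 1 hr at 22°C. Tubes were centrifuged and pellets washed with PBS; wash and pellet were gamma-counted. Uptake = % of total added activity in pellet.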

[2] = Tissue distribution studies in normal ICR mice; assay type: in vivo; conditions: tail vein, mean±SEM n=5
How it was run: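 Normal ICR mice (6–8 weeks) received ~15 μCi radiotracer in 100 μL saline by tail vein. At 30, 60, 120 and 180 min mice were euthanized; tissues removed, washed with PBS, weighed and gamma-counted with an injected-dose standard. Values expressed as %ID/g; group differences by unpaired Student's t-test, P<0.05.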

[3] = tested on: B16F1 melanoma tumor xenograft; test: Tissue distribution studies in C57 mice bearing B16F1 tumor xenograft; assay type: in vivo; conditions: for F-18 uptake in brain, Percent Injected Dose per gram Tissue / F-18 uptake in heart, Percent Injected Dose per gram Tissue / F-18 uptake in intestine, Percent Injected Dose per gram Tissue / F-18 uptake in kidneys, Percent Injected Dose per gram Tissue / F-18 uptake in liver, Percent Injected Dose per gram Tissue / F-18 uptake in lung, Percent Injected Dose per gram Tissue / F-18 uptake in muscle, Percent Injected Dose per gram Tissue / F-18 uptake in spleen, Percent Injected Dose per gram Tissue / F-18 uptake in the tumor / F-18 uptake in blood, Percent Injected Dose per gram Tissue / F-18 uptake in bone, Percent Injected Dose per gram Tissue: C57 mice bearing B16F1 melanoma tumor xenograft; for F-18 uptake in brain, Percent Injected Dose per gram Tissue / F-18 uptake in heart, Percent Injected Dose per gram Tissue / F-18 uptake in intestine, Percent Injected Dose per gram Tissue / F-18 uptake in kidneys, Percent Injected Dose per gram Tissue / F-18 uptake in liver, Percent Injected Dose per gram Tissue / F-18 uptake in lung, Percent Injected Dose per gram Tissue / F-18 uptake in muscle, Percent Injected Dose per gram Tissue / F-18 uptake in spleen, Percent Injected Dose per gram Tissue / F-18 uptake in blood, Percent Injected Dose per gram Tissue / F-18 uptake in bone, Percent Injected Dose per gram Tissue: tail vein, mean±SEM n=5; for F-18 uptake in the tumor: n=5
How it was run: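 C57 mice (6–8 weeks) inoculated in the right flank with ~5×10^6 B16F1 cells in 0.1 mL Matrigel:PBS (50:50). Studied once tumors exceeded 200 mm³. ~15 μCi radiotracer in 100 μL saline given by tail vein. Mice euthanized at 30, 60, 120 and 180 min; tissues washed, weighed and gamma-counted against an injected-dose standard. %ID/g ([…], n=5) and tumor-to-tissue ratios reported.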

[4] = C57 normal mice, cited from earlier work
[5] = C57 mice bearing B16F1 melanoma tumor, 180 min post-injection

sigma-1 receptor, sequence (Q60492 whole entry): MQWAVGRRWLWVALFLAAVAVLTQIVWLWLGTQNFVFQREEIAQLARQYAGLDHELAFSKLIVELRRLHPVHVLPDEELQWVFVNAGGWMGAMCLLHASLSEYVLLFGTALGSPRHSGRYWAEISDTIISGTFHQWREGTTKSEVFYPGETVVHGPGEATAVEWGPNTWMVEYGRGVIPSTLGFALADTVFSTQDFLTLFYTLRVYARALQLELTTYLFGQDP

- IC50 (sigma-1 receptor): > 1 µM
- IC50 (sigma-2 receptor): > 1 µM
Structure (SMILES): CCN(CC)CCNC(=O)c1ccc(F)cc1 [DAFBA, N-(2-diethylaminoethyl)-4-fluorobenzamide]

- logP [1]: 1.7
- F-18 uptake in blood, Percent Injected Dose per gram Tissue ([2]; 30 min post injection): 0.78 ± 0.07 %ID/g
- F-18 uptake in bone, Percent Injected Dose per gram Tissue ([2]; 30 min post injection): 0.81 ± 0.19 %ID/g
- F-18 uptake in brain, Percent Injected Dose per gram Tissue ([2]; 30 min post injection): 2.16 ± 0.32 %ID/g
- F-18 uptake in heart, Percent Injected Dose per gram Tissue ([2]; 30 min post injection): 1.10 ± 0.14 %ID/g
- F-18 uptake in kidneys, Percent Injected Dose per gram Tissue ([2]; 30 min post injection): 4.13 ± 0.68 %ID/g
- F-18 uptake in liver, Percent Injected Dose per gram Tissue ([2]; 30 min post injection): 3.12 ± 0.62 %ID/g
- F-18 uptake in lung, Percent Injected Dose per gram Tissue ([2]; 30 min post injection): 1.75 ± 0.43 %ID/g
- F-18 uptake in muscle, Percent Injected Dose per gram Tissue ([2]; 30 min post injection): 0.88 ± 0.13 %ID/g
- F-18 uptake in spleen, Percent Injected Dose per gram Tissue ([2]; 30 min post injection): 2.35 ± 0.07 %ID/g
- F-18 uptake in blood, Percent Injected Dose per gram Tissue ([2]; 60 min post injection): 0.67 ± 0.05 %ID/g
- F-18 uptake in brain, Percent Injected Dose per gram Tissue ([2]; 60 min post injection): 1.54 ± 0.24 %ID/g
- F-18 uptake in heart, Percent Injected Dose per gram Tissue ([2]; 60 min post injection): 0.92 ± 0.10 %ID/g
- F-18 uptake in intestine, Percent Injected Dose per gram Tissue ([2]; 60 min post injection): 1.39 ± 0.54 %ID/g
- F-18 uptake in liver, Percent Injected Dose per gram Tissue ([2]; 60 min post injection): 3.61 ± 0.48 %ID/g
- F-18 uptake in lung, Percent Injected Dose per gram Tissue ([2]; 60 min post injection): 1.84 ± 0.41 %ID/g
- F-18 uptake in muscle, Percent Injected Dose per gram Tissue ([2]; 60 min post injection): 0.65 ± 0.11 %ID/g
- F-18 uptake in spleen, Percent Injected Dose per gram Tissue ([2]; 60 min post injection): 1.87 ± 0.46 %ID/g
- F-18 uptake in brain, Percent Injected Dose per gram Tissue ([2]; 120 min post injection): 0.52 ± 0.07 %ID/g
- F-18 uptake in heart, Percent Injected Dose per gram Tissue ([2]; 120 min post injection): 0.28 ± 0.05 %ID/g
- F-18 uptake in intestine, Percent Injected Dose per gram Tissue ([2]; 120 min post injection): 0.26 ± 0.26 %ID/g
- F-18 uptake in kidneys, Percent Injected Dose per gram Tissue ([2]; 120 min post injection): 1.58 ± 0.51 %ID/g
- F-18 uptake in blood, Percent Injected Dose per gram Tissue ([2]; 180 min post injection): 0.21 ± 0.03 %ID/g
- F-18 uptake in bone, Percent Injected Dose per gram Tissue ([2]; 180 min post injection): 0.24 ± 0.10 %ID/g
- F-18 uptake in heart, Percent Injected Dose per gram Tissue ([2]; 180 min post injection): 0.23 ± 0.03 %ID/g
- F-18 uptake in intestine, Percent Injected Dose per gram Tissue ([2]; 180 min post injection): 0.40 ± 0.11 %ID/g
- F-18 uptake in kidneys, Percent Injected Dose per gram Tissue ([2]; 180 min post injection): 1.34 ± 0.36 %ID/g
- F-18 uptake in liver, Percent Injected Dose per gram Tissue ([2]; 180 min post injection): 1.12 ± 0.20 %ID/g
- F-18 uptake in lung, Percent Injected Dose per gram Tissue ([2]; 180 min post injection): 0.49 ± 0.07 %ID/g
- F-18 uptake in spleen, Percent Injected Dose per gram Tissue ([2]; 180 min post injection): 0.53 ± 0.08 %ID/g
- F-18 uptake in brain, Percent Injected Dose per gram Tissue ([3]; 30 min post injection): 2.02 ± 0.35 %ID/g
- F-18 uptake in heart, Percent Injected Dose per gram Tissue ([3]; 30 min post injection): 1.25 ± 0.28 %ID/g
- F-18 uptake in intestine, Percent Injected Dose per gram Tissue ([3]; 30 min post injection): 1.94 ± 0.51 %ID/g
- F-18 uptake in kidneys, Percent Injected Dose per gram Tissue ([3]; 30 min post injection): 4.50 ± 1.33 %ID/g
- F-18 uptake in liver, Percent Injected Dose per gram Tissue ([3]; 30 min post injection): 3.27 ± 0.90 %ID/g
- F-18 uptake in lung, Percent Injected Dose per gram Tissue ([3]; 30 min post injection): 2.46 ± 1.27 %ID/g
- F-18 uptake in muscle, Percent Injected Dose per gram Tissue ([3]; 30 min post injection): 1.09 ± 0.18 %ID/g
- F-18 uptake in spleen, Percent Injected Dose per gram Tissue ([3]; 30 min post injection): 2.14 ± 0.41 %ID/g
- F-18 uptake in the tumor ([3]; 60 min post injection): 7.00±2.76 %ID/g
- F-18 uptake in blood, Percent Injected Dose per gram Tissue ([3]; 60 min post injection): 0.68 ± 0.21 %ID/g
- F-18 uptake in bone, Percent Injected Dose per gram Tissue ([3]; 60 min post injection): 0.90 ± 0.27 %ID/g
- F-18 uptake in brain, Percent Injected Dose per gram Tissue ([3]; 60 min post injection): 1.68 ± 0.43 %ID/g
- F-18 uptake in heart, Percent Injected Dose per gram Tissue ([3]; 60 min post injection): 1.27 ± 0.50 %ID/g
- F-18 uptake in intestine, Percent Injected Dose per gram Tissue ([3]; 60 min post injection): 1.98 ± 0.88 %ID/g
- F-18 uptake in kidneys, Percent Injected Dose per gram Tissue ([3]; 60 min post injection): 5.38 ± 1.86 %ID/g
- F-18 uptake in liver, Percent Injected Dose per gram Tissue ([3]; 60 min post injection): 5.01 ± 2.06 %ID/g
- F-18 uptake in lung, Percent Injected Dose per gram Tissue ([3]; 60 min post injection): 2.48 ± 1.27 %ID/g
- F-18 uptake in muscle, Percent Injected Dose per gram Tissue ([3]; 60 min post injection): 1.10 ± 0.38 %ID/g
- F-18 uptake in spleen, Percent Injected Dose per gram Tissue ([3]; 60 min post injection): 1.83 ± 0.54 %ID/g
- F-18 uptake in the tumor ([3]; 120 min post injection): 6.57±1.66 %ID/g
- F-18 uptake in bone, Percent Injected Dose per gram Tissue ([3]; 120 min post injection): 0.57 ± 0.32 %ID/g
- F-18 uptake in brain, Percent Injected Dose per gram Tissue ([3]; 120 min post injection): 0.64 ± 0.40 %ID/g
- F-18 uptake in kidneys, Percent Injected Dose per gram Tissue ([3]; 120 min post injection): 1.41 ± 0.11 %ID/g
- F-18 uptake in liver, Percent Injected Dose per gram Tissue ([3]; 120 min post injection): 2.35 ± 1.20 %ID/g
- F-18 uptake in lung, Percent Injected Dose per gram Tissue ([3]; 120 min post injection): 1.47 ± 0.47 %ID/g
- F-18 uptake in muscle, Percent Injected Dose per gram Tissue ([3]; 120 min post injection): 0.57 ± 0.54 %ID/g
- F-18 uptake in spleen, Percent Injected Dose per gram Tissue ([3]; 120 min post injection): 0.71 ± 0.37 %ID/g
- F-18 uptake in blood, Percent Injected Dose per gram Tissue ([3]; 180 min post injection): 0.13 ± 0.03 %ID/g
- F-18 uptake in bone, Percent Injected Dose per gram Tissue ([3]; 180 min post injection): 0.17 ± 0.05 %ID/g
- F-18 uptake in brain, Percent Injected Dose per gram Tissue ([3]; 180 min post injection): 0.29 ± 0.05 %ID/g
- F-18 uptake in heart, Percent Injected Dose per gram Tissue ([3]; 180 min post injection): 0.21 ± 0.04 %ID/g
- F-18 uptake in kidneys, Percent Injected Dose per gram Tissue ([3]; 180 min post injection): 0.83 ± 0.23 %ID/g
- F-18 uptake in muscle, Percent Injected Dose per gram Tissue ([3]; 180 min post injection): 0.17 ± 0.03 %ID/g
- F-18 uptake in spleen, Percent Injected Dose per gram Tissue ([3]; 180 min post injection): 0.44 ± 0.25 %ID/g
- tumor to blood ratio ([3]; C57 mice bearing B16F1 melanoma tumor, 60 min post-injection): 8.3±3
- tumor to liver ratio [3, 5]: 6.33±1.9
- tumor to lung ratio [3, 5]: 21.90±4.68 and > 20
- tumor to muscle ratio [3, 5]: 32.91±6.11 and > 20
- tumor to spleen ratio [3, 5]: 14.90±6.47
Structure (SMILES): CCN(CC)CCNC(=O)c1ccc([18F])cc1 [[^18F]-DAFBA, N-(2-diethylaminoethyl)-4-[^18F]fluorobenzamide]
- percent uptake by cells (percent of total added radioactivity) (B16F1 melanoma cells): 5.60±2.67%

Structure (SMILES): CCN(CC)CCNC(=O)c1ccc(OC)c(I)c1 [[^*I]IMBA, [^*I]N-(2-diethylaminoethyl) 3-iodo 4-methoxybenzamide]
- radioiodine uptake in blood ([4]; 60 min post injection): 0.84±0.08 %ID/g
- radioiodine uptake in liver ([4]; 60 min post injection): 3.09±0.45 %ID/g
- radioiodine uptake in lungs ([4]; 60 min post injection): 1.06±0.23 %ID/g
- radioiodine uptake in intestine [4]: 7.70±4.70 %ID/g
- radioiodine uptake in the stomach [4]: 9.72±1.51 %ID/g
